ChEMBL document CHEMBL3745596, “Chlorophenoxy aminoalkyl derivatives as histamine H(3)R ligands and antiseizure agents” (Bioorg Med Chem, 2016)
The source made the active and inactive calls.

Legend:
Histamine H3 receptor [1] = target: T1, Histamine H3 receptor (Homo sapiens, UniProt Q9Y5N1); experiment: Antagonist activity at human recombinant histamine H3 receptor expressed in HEK293 cells assessed as inhibition of forskolin/(R)(-)-alpha-methylhistamine-induced cAMP accumulation after 1 hr by TR-FRET immunoassay; format: functional, cell-based
Outline: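 HEK293 cells stably expressing hH3R, stimulated 30 min at room temperature with (R)(-)-α-methylhistamine (15 nM), forskolin and antagonist (0.1 nM–10 µM range) added together. cAMP read by TR-FRET (Eu-cAMP tracer, ULight anti-cAMP antibody, 1 h), converted via cAMP standard curve to % maximal response. Sigmoidal dose–response fit; mean of three experiments, each in triplicate.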

Histamine H3 receptor [2] = target: T1, Histamine H3 receptor; experiment: Displacement of [3H]-Nalpha-methylhistamine from human recombinant histamine H3 receptor expressed in HEK293 cells after 90 mins; format: cell-based
[3] = Antiproliferative activity against human IMR32 cells assessed as cell viability after 48 hrs by formazan EZ4U dye based assay; details: IMR-32, 48 h
Outline: (§1)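 HEK-293 (1.5 × 10⁴/well) or IMR-32 (2 × 10⁴/well) cells in DMEM with 10% FBS, 37 °C, 5% CO₂, grown 24 h to about 60% confluence; compounds 0.01–250 µM final, DMSO at most 1%, 48 h.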

Mus musculus [4] = experiment: Neurotoxicity in CF1 albino mouse at 100 mg/kg, ip after 4 hrs by rotarod test; format: toxicity, organism-based; details: in vivo
Outline: (§2)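 Rotarod neurotoxicity in male albino CF-1 mice dosed ip with compound suspended in 0.5% methylcellulose. Animal placed on a 1 inch diameter knurled plastic rod rotating at 6 rpm. Neurotoxicity scored when the animal falls off three times within 1 min. Readout is number of animals toxic/number tested at the stated time after dosing. TD50 with 95% confidence interval from the quantitative study.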

Mus musculus [5] = experiment: Anticonvulsant activity in CF1 albino mouse assessed as protection against maximal electroshock-induced seizure at 10 mg/kg, ip after 0.5 hrs; format: functional, organism-based
Outline: (§3)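 Male CF-1 mice dosed ip as suspension in 0.5% methylcellulose. Corneal electrodes deliver 60 Hz alternating current, 50 mA for […], after a drop of 0.5% tetracaine HCl in 0.9% NaCl per eye. Protection means abolition of hindlimb tonic extension; scored as protected/tested, or ED50 with 95% confidence interval.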

Mus musculus [6] = experiment: Neurotoxicity in CF1 albino mouse at 30 mg/kg, ip after 0.5 hrs by rotarod test; format: toxicity, organism-based; details: in vivo; outline: as §2
Mus musculus [7] = experiment: Neurotoxicity in CF1 albino mouse assessed as unable to grasp rotarod and death at 100 mg/kg, ip after 0.5 hrs by rotarod test; format: toxicity, organism-based; details: in vivo
Outline: (§4)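 Male albino CF-1 mice dosed ip with compound suspended in 0.5% methylcellulose, then placed on a 1-inch knurled plastic rod turning at 6 rpm. A fall three times within 1 min counted as neurotoxicity. Observations were made at 0.5 h and 4 h after dosing. Result given as animals showing toxicity per animals tested, with the kind of toxicity recorded.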

Mus musculus [8] = experiment: Anticonvulsant activity in CF1 albino mouse assessed as protection against subcutaneous pentetrazole-induced seizure at 30 mg/kg, ip after 0.5 hrs; format: functional, organism-based
Outline: (§5)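 Male CF-1 mice, ip in 0.5% methylcellulose; pentetrazole at CD97 (85 mg/kg) injected subcutaneously in a loose fold of neck skin. Observed 30 min; absence of even a threshold seizure (single clonic spasm lasting at least 5 s) counted as protection. Scored protected/tested, or ED50.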

Mus musculus [9] = experiment: Anticonvulsant activity in CF1 albino mouse assessed as protection against maximal electroshock-induced seizure at 3 mg/kg, ip after 0.5 hrs; format: functional, organism-based; outline: as §3
Mus musculus [10] = experiment: Anticonvulsant activity in CF1 albino mouse assessed as protection against maximal electroshock-induced seizure at 30 mg/kg, ip after 0.5 hrs; format: functional, organism-based; outline: as §3
Mus musculus [11] = experiment: Anticonvulsant activity in CF1 albino mouse assessed as protection against maximal electroshock-induced seizure at 100 mg/kg, ip after 0.5 hrs; format: functional, organism-based; outline: as §3
Mus musculus [12] = experiment: Neurotoxicity in CF1 albino mouse at 300 mg/kg, ip after 4 hrs by rotarod test; format: toxicity, organism-based; details: in vivo; outline: as §2
Mus musculus [13] = experiment: Neurotoxicity in CF1 albino mouse at 30 mg/kg, ip after 4 hrs by rotarod test; format: toxicity, organism-based; details: in vivo; outline: as §2
Mus musculus [14] = experiment: Neurotoxicity in CF1 albino mouse at 3 mg/kg, ip after 0.5 hrs by rotarod test; format: toxicity, organism-based; details: in vivo; outline: as §2
Mus musculus [15] = experiment: Anticonvulsant activity in CF1 albino mouse assessed as protection against maximal electroshock-induced seizure at 30 mg/kg, ip after 4 hrs; format: functional, organism-based; outline: as §3
Rattus norvegicus = experiment: Anticonvulsant activity in Sprague-Dawley rat assessed as protection against maximal electroshock-induced seizure at 30 mg/kg, po; format: functional
Mus musculus [16] = experiment: Neurotoxicity in CF1 albino mouse assessed as death at 300 mg/kg, ip after 0.5 hrs by rotarod test; format: toxicity, organism-based; details: in vivo; outline: as §4
Mus musculus [17] = experiment: Anticonvulsant activity in CF1 albino mouse assessed as protection against subcutaneous pentetrazole-induced seizure at 30 mg/kg, ip after 4 hrs; format: functional, organism-based; outline: as §5
Mus musculus [18] = experiment: Anticonvulsant activity in CF1 albino mouse assessed as protection against maximal electroshock-induced seizure at 100 mg/kg, ip after 4 hrs; format: functional, organism-based; outline: as §3
HEK293 = experiment: Antiproliferative activity against human HEK293 cells assessed as cell viability after 48 hrs by formazan EZ4U dye based assay; details: HEK293, 48 h; outline: as §1
Cytochrome P450 3A4 = Cytochrome P450 3A4 (Homo sapiens, UniProt P08684); experiment: Inhibition of CYP3A4 (unknown origin) up to 10 uM; format: ADME
Mus musculus [19] = experiment: Neurotoxicity in CF1 albino mouse at 10 mg/kg, ip after 0.5 hrs by rotarod test; format: toxicity, organism-based; details: in vivo
Outline: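 Rotarod neurotoxicity in male CF-1 mice dosed ip as 0.5% methylcellulose suspension: mouse placed on 1 inch knurled rod rotating at 6 rpm; toxicity when the animal falls off three times within 1 min, with other signs noted. Scored as toxic/tested at 0.5 h and 4 h.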

Liver microsome = experiment: Drug metabolism in human liver microsomes after 2 hrs by UPLC-MS/MS analysis; format: ADME
Outline: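 Pooled adult male and female human liver microsomes 1 mg/mL in 0.1 M Tris–HCl pH 7.4 with NADPH regeneration system; started after 5 min preincubation at 37 °C, incubated 2 h at 37 °C, stopped with cold methanol, centrifuged, supernatant analysed by UPLC with ESI tandem quadrupole MS.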

T1 sequence (Q9Y5N1 whole entry): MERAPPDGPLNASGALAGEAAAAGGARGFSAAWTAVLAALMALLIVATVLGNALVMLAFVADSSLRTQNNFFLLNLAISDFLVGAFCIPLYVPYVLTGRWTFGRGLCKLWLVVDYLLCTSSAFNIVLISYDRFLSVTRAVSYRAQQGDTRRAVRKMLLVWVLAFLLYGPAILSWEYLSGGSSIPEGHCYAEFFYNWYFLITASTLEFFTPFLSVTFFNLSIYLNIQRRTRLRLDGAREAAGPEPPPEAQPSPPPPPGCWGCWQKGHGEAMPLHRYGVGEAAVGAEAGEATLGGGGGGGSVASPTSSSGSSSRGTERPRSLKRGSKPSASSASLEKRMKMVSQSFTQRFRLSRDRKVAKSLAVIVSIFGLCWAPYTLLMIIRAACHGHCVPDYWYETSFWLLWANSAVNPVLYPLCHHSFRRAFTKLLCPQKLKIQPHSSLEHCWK
Chain of Cytochrome P450 3A4 (P08684 whole entry): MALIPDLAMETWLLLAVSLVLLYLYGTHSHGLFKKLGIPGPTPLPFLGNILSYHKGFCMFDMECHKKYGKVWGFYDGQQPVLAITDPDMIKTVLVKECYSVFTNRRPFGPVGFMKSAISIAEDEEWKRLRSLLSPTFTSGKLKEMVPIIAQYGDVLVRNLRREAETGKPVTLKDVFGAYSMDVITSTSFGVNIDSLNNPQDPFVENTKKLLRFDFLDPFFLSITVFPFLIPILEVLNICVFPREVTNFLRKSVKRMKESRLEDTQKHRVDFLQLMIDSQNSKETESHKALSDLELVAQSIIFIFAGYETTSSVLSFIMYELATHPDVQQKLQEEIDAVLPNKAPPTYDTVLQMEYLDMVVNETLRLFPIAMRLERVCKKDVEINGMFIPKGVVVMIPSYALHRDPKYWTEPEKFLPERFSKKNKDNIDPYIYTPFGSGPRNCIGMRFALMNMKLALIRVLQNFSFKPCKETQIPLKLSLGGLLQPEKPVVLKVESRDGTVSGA

**Q.** For `Clc1ccc(OCCCCCCCN2CCCCC2)cc1.O=C(O)C(=O)O`, which EC50 (Histamine H3 receptor [1]) is on record?
**A.** 0.075 µM

**Q.** And the Ki (Histamine H3 receptor [2])?
**A.** 0.128 µM

**Q.** And the IC50 [3]?
**A.** 15.5 µM

**Q.** And the Activity (Mus musculus [4])?
**A.** Non-toxic

**Q.** What about the Activity (Mus musculus [5]) of the same compound?
**A.** inactive

**Q.** What about the Activity (Mus musculus [6]) of the same compound?
**A.** Non-toxic

**Q.** What about the Activity (Mus musculus [7]) of the same compound?
**A.** Toxic

**Q.** And the Activity (Mus musculus [8])?
**A.** inactive

**Q.** What about the Activity (Mus musculus [9]) of the same compound?
**A.** inactive

**Q.** What about the Activity (Mus musculus [10]) of the same compound?
**A.** Active

**Q.** What about the Activity (Mus musculus [11]) of the same compound?
**A.** Active

**Q.** What about the Activity (Mus musculus [12]) of the same compound?
**A.** Non-toxic

**Q.** And the Activity (Mus musculus [13])?
**A.** Non-toxic

**Q.** What about the Activity (Mus musculus [14]) of the same compound?
**A.** Non-toxic

**Q.** What about the Activity (Mus musculus [15]) of the same compound?
**A.** inactive

**Q.** What about the Activity (Rattus norvegicus) of the same compound?
**A.** 25%

**Q.** What about the Activity (Mus musculus [16]) of the same compound?
**A.** Toxic

**Q.** And the Activity (Mus musculus [17])?
**A.** inactive

**Q.** What about the Activity (Mus musculus [18]) of the same compound?
**A.** Active

**Q.** What about the IC50 (HEK293) of the same compound?
**A.** 33.6 µM

**Q.** What about the “inhibition (INH)” value (Cytochrome P450 3A4) of the same compound?
**A.** Not Active

**Q.** What about the Activity (Mus musculus [19]) of the same compound?
**A.** Non-toxic

**Q.** What about the Drug metabolism (Liver microsome) of the same compound?
**A.** metabolite_detected
